Tests used:
[1] = system: MCF7; assay: Anticancer activity against human MCF7 cells assessed as reduction in cell viability after 96 hrs by MTT assay; assay type: functional, cell-based; details: MCF7, 96 h
In short: (§1)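 Cancer lines grown in RPMI with 10% FBS and 1% penicillin/streptomycin, 37 C, humidified 5% CO2. Cells exposed to test agents or vehicle in RPMI/10% FBS for 96 h; viability read by MTT; IC50 as mean ± S.D., n = 6.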

[2] = system: A549; assay: Anticancer activity against human A549 cells assessed as reduction in cell viability after 96 hrs by MTT assay; assay type: functional, cell-based; details: A549, 96 h; in short: as §1
[3] = system: HT-29; assay: Anticancer activity against human HT-29 cells assessed as reduction in cell viability after 96 hrs by MTT assay; assay type: functional, cell-based; details: HT-29, 96 h; in short: as §1
[4] = Cytotoxicity against human F180 cells assessed as reduction in cell viability after 96 hrs by MTT assay; assay type: cell-based; details: F180, 96 h
In short: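 F180 normal fibroblasts kept in MEM with 10% FBS and 1% penicillin/streptomycin at 37 C, humidified 5% CO2. Treated with test agents or vehicle in MEM/10% FBS for 96 h; viability by MTT; IC50 reported as mean ± S.D. (n = 6).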

[5] = organism: Sus scrofa; assay: Inhibition of porcine brain tubulin polymerization assessed as tubulin polymerization level by measuring arbitary units at 3 uM by fluorescence analysis

SMILES	IC50 [1] [µM]	IC50 [2] [µM]	IC50 [3] [µM]	IC50 [4] [µM]	Activity [5] [a.u.]
O=C(N/N=C1\CC2(CCCCC2)Oc2c1ccc1ccccc21)Nc1ccc(Cl)cc1	15	9.54	7.37		
C#Cc1cccc(Nc2ncnc3cc(OCCOC)c(OCCOC)cc23)c1 [ERLOTINIB]	> 20	17.3	> 20		
CSC(=S)N/N=C1\CC2(CCCCC2)Oc2c1ccc1ccccc21	5.1	3.99	4.13	> 40	
CN1CCN(C(=S)N/N=C2\CC3(CCCCC3)Oc3c2ccc2ccccc32)CC1	11.7	10.6	8.17		
S=C(N/N=C1\CC2(CCCCC2)Oc2c1ccc1ccccc21)NC1CCCCC1	15.1	9.14	7.44		
N/N=C1\CC2(CCCCC2)Oc2c1ccc1ccccc21	9.74	12.9	9.97		
O=C(N/N=C1\CC2(CCCCC2)Oc2c1ccc1ccccc21)Nc1ccccc1	12	8.15	4.74		
CNC(=O)c1cc(Oc2ccc(NC(=O)Nc3ccc(Cl)c(C(F)(F)F)c3)cc2)ccn1 [SORAFENIB]	3.64	6.21	3.97	> 40	
Cc1ccc(NC(=O)N/N=C2\CC3(CCCCC3)Oc3c2ccc2ccccc32)cc1	9.07	8.35	7.09		
S=C(N/N=C1\CC2(CCCCC2)Oc2c1ccc1ccccc21)N1CCOCC1	11.9	10.1	9.31		
O=C1c2ccccc2C(=O)N1/N=C1\CC2(CCCCC2)Oc2c1ccc1ccccc21	12.1	12.4	8.34		
CC(=O)O[C@@]12CO[C@@H]1C[C@H](O)[C@@]1(C)C(=O)[C@H](O)C3=C(C)[C@@H](OC(=O)[C@H](O)[C@@H](NC(=O)OC(C)(C)C)c4ccccc4)C[C@@](O)([C@@H](OC(=O)c4ccccc4)[C@H]21)C3(C)C					4820
S=C(N/N=C1\CC2(CCCCC2)Oc2c1ccc1ccccc21)N1CCCCC1	13.3	11.4	6.77		
S=C(N/N=C1\CC2(CCCCC2)Oc2c1ccc1ccccc21)N1CCNCC1	14.2	12	8.34		
O=C1CC2(CCCCC2)Oc2c1ccc1ccccc21	10.7	10.6	6.15		
CC[C@]1(O)C[C@H]2CN(CCc3c([nH]c4ccccc34)[C@@](C(=O)OC)(c3cc4c(cc3OC)N(C=O)[C@H]3[C@@](O)(C(=O)OC)[C@H](OC(C)=O)[C@]5(CC)C=CCN6CC[C@]43[C@@H]65)C2)C1					747
O=C1Nc2ccccc2/C1=N/N=C1\CC2(CCCCC2)Oc2c1ccc1ccccc21	5.11	11.1	7.67	> 40	

Reference: ChEMBL document CHEMBL4229351, “Design, synthesis and anticancer evaluation of novel spirobenzo[h]chromene and spirochromane derivatives with dual EGFR and B-RAF inhibitory activities” (Eur J Med Chem, 2018)
